How the values were obtained:
Assay type in all cases: functional, cell-based
THP-1 = test: Cytotoxicity against human THP1 cells after 2 days by MTT assay; conditions: THP-1, 48 h
In short: (§1)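 Leukemia lines (HL-60, THP-1, U-937, Jurkat) grown in RPMI-1640, A-549 in DMEM, both with 10% heat-inactivated FCS at 37 °C, 5% CO2. Cells seeded at 2 × 10⁴/well, dosed after 24 h and read 2 days later. MTT (5 mg/mL stock) added for 4 h at 37 °C, formazan dissolved in DMSO, read at 570 nm. Five replicates; IC50 from linear regression.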

Jurkat = test: Cytotoxicity against human Jurkat cells after 2 days by MTT assay; conditions: 48 h; in short: as §1
U-937 = test: Cytotoxicity against human U937 cells after 2 days by MTT assay; conditions: U-937, 48 h; in short: as §1
HL-60 = test: Cytotoxicity against human HL60 cells after 2 days by MTT assay; conditions: HL-60, 48 h; in short: as §1
A549 = test: Cytotoxicity against human A549 cells after 2 days by MTT assay; conditions: A549, 48 h; in short: as §1

Compound	IC50 (THP-1)	IC50 (Jurkat)	IC50 (U-937)	IC50 (HL-60)	IC50 (A549)
O=C1c2ccc(-c3nc4ccccc4s3)cc2N=C[C@@H]2CCCN12	3.09 µM	9.43 µM	5.41 µM	7.27 µM	–
COc1ccc2nc(-c3ccc(NC(=O)C4CC4)cc3)sc2c1	> 50 µM	> 50 µM	> 50 µM	> 50 µM	> 50 µM
COc1ccc2nc(-c3ccc(C)c(N)c3)sc2c1	> 50 µM	> 50 µM	> 50 µM	> 50 µM	> 50 µM
COc1ccc2nc(-c3ccc(N)cc3)sc2c1	> 50 µM	> 50 µM	> 50 µM	> 50 µM	> 50 µM
Cc1ccc(-c2nc3ccc(F)cc3s2)cc1N	> 50 µM	> 50 µM	> 50 µM	> 50 µM	> 50 µM
COc1ccc2nc(-c3ccc(N=C(NC4CCCCC4)NC4CCCCC4)cc3)sc2c1	3.1 µM	2.23 µM	–	7.15 µM	3.23 µM
Cc1ccc(-c2nc3ccccc3s2)cc1N	> 50 µM	> 50 µM	> 50 µM	> 50 µM	> 50 µM
CC[C@@]1(O)C(=O)OCc2c1cc1n(c2=O)Cc2cc3ccccc3nc2-1 [CAMPTOTHECIN]	0.071 µM	0.026 µM	1.98 µM	0.6 µM	0.008 µM
CC1(C)O[C@H]2O[C@H]([C@H]3COC(C)(C)O3)[C@H](OCc3ccc(-c4nc5ccc(F)cc5s4)cc3)[C@H]2O1	> 50 µM	> 50 µM	> 50 µM	> 50 µM	> 50 µM
COc1cc([C@@H]2c3cc4c(cc3[C@@H](O[C@@H]3O[C@@H]5CO[C@@H](C)O[C@H]5[C@H](O)[C@H]3O)[C@H]3COC(=O)[C@H]23)OCO4)cc(OC)c1O [ETOPOSIDE]	–	5.35 µM	17.9 µM	–	–
CC1(C)O[C@H]2O[C@H]([C@H](O)CO)[C@H](OCc3ccc(-c4nc5ccc(F)cc5s4)cc3)[C@H]2O1	3 µM	3.2 µM	–	22.3 µM	5.01 µM
COc1ccc2nc(-c3ccc(NC(=O)NCc4ccccc4)cc3)sc2c1	> 50 µM	> 50 µM	> 50 µM	> 50 µM	> 50 µM
COc1ccc2nc(-c3ccc4c(c3)N=C[C@@H]3CCCN3C4=O)sc2c1	2.14 µM	11.3 µM	6.03 µM	6.39 µM	–
O=C1c2ccc(-c3nc4ccc(F)cc4s3)cc2N=C[C@@H]2CCCN12	0.49 µM	6.58 µM	3.44 µM	4.13 µM	–
COc1cc2nc(-c3cccc(N)c3C)sc2c(OC)c1OC	3.56 µM	9.75 µM	–	5.63 µM	4.56 µM

Source: ChEMBL document CHEMBL1949538, “Hybrids of privileged structures benzothiazoles and pyrrolo[2,1-c] [1,4]benzodiazepin-5-one, and diversity-oriented synthesis of benzothiazoles” (Eur J Med Chem, 2012)
